In the library only some 2.9% were active in any assay of this set; here they are far more common.
hiPSC survival – increases survival of single human iPS cells | hiPSC single-cell survival, ATPlite luminescence; 100% = ROCK inhibitor wells, 0% = DMSO | survival enhancement, % at 20 µM | 0.044% of 360,000 active | AID 602274; in the data active = survival enhancement above about 18%;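 also: cells exposed to compounds for 16 hours before the ATP read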
NR1D1 modulator – modulators of human Rev-erb alpha DNA binding. P20393. Rev-erbα–FITC-DNA binding, fluorescence polarization, 90 min. activity, % at 10 µM. 0.79% of 370,000 active. AID 1259318;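 active = activity above about 14%, limit read from the data; passing the limit was not always enough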;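 also: 0% = DMSO wells with 35 nM protein and 100% = DMSO wells with 750 nM protein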
Target sequence (P20393 whole entry, looked up): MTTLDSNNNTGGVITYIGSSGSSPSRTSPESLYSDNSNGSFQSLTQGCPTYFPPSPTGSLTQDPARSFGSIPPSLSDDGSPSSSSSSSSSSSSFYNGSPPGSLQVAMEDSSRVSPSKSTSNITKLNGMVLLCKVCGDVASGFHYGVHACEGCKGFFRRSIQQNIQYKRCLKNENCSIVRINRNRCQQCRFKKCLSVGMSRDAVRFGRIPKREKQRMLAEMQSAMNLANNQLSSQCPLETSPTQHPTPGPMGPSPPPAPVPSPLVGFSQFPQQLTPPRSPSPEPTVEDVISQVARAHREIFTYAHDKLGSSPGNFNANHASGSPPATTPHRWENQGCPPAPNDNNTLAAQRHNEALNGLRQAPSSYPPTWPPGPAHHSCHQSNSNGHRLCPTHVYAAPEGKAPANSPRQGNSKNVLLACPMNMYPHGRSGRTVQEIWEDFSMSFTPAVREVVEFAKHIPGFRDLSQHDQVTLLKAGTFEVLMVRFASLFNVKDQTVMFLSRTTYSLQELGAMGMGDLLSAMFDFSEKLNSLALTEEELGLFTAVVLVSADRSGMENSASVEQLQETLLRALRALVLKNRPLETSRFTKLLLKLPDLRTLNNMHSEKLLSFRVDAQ
T cruzi inh – blocks replication of Trypanosoma cruzi | T. cruzi beta-gal in NIH3T3, luminescence, 90 h | inhibition, % (test concentration not listed) | 1.4% of 300,000 active;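 active = mean inhibition across valid replicates above about 55%, limit read from the data; inconclusive = mean below that limit but half or more replicates reach it; inactive = mean below it, under half of replicates reach it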;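 also: signal also drops with host cell toxicity which is not excluded here; 0% = plate median of DMSO wells and 100% = zero luminescence signal; higher percent means less beta-gal luminescence so fewer parasites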
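System: Mouse NIH/3T3 fibroblasts infected with β-gal-expressing T. cruzi Tulahuen C4 | Quantity: NIH/3T3 cells, 5,000 per well | Reagent: 5000 reporter trypomastigotes per well | Dosing: Compound pinned at 50 nL/well, DMSO | Schedule: 3 h host attachment, then at least 90 h co-culture | Detection: GalScreen luminescence, 60 min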
PG9 binder – small molecules binding HIV-1 gp120 antibody PG9. TR-FRET gp120-PG9 antibody binding. inhibition, % at 6.7 µM. 0.43% of 360,000 active. AID 624416; in the data active = inhibition above about 8.5%
MIN6 prolif – MIN6 beta-cell proliferation induction; MIN6 cells proliferation, ATPlite luminescence, 48 h; cells starved in 0.2% serum; 100% = growth in 10% serum; proliferation, % at 10 µM; 0.29% of 330,000 active; AID 2380;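 active = compounds whose signal lies at least 3.5 SD above the mean of all wells on their plate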;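 also: 0% = DMSO-treated cells in low-serum medium and 100% = 10% serum control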
TAG inh – inhibitors of triacylglycerol accumulation | H9c2 cells, Nile Red lipid (TAG) fluorescence; cells loaded with 200 µM oleic acid | inhibition, % at 12.5 µM | 0.66% of 230,000 active | AID 651582;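 active = pattern-corrected inhibition of lipid staining of at least 50% with the nuclear-stain viability signal not falling by more than 50%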;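 also: 0% = DMSO wells and 100% = triacsin C control wells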
The depositor's hits bear a star; u = inconclusive; x = no result given.

SMILES	hiPSC survival	NR1D1 modulator	T cruzi inh	PG9 binder	MIN6 prolif	TAG inh
CC(C)C(=O)NC(NC1CCS(=O)(=O)C1)C(Cl)(Cl)Cl (centres undefined)	0.1	5.8	x	-1.2	-3.9	3.8
O=C(Nc1ccc2ccccc2c1)C(c1ccccc1)C1CCCC1 (centres undefined)	-0.7	1.2	63.7*	-0.4	-5.8	x
Cc1ccccc1CN(C)CCc1ccccn1	0.4	-3.5	-6.6	-1.9	-2.0	8.9
O=C(Nc1ccncc1)c1ccccc1F	24.2*	-2.3	4.1	0.9	2.1	7.0
Cn1c(C(=O)OC(C(=O)NC2CCCCC2)c2ccncc2)cc2sccc21 (centres undefined)	-3.2	-9.3	57.6*	0.1	-2.5	x
c1ccc(C2Nc3ccccc3-c3nc4ccccc4n32)cc1 (centres undefined)	-1.0	1.6	6.2	-0.6	0.1	25.3
COC(=O)N[C@H](CC(C)=O)c1cccc(C(F)(F)F)c1	0.6	-2.8	-6.6	0.7	-1.4	-0.8
CCCCCCCCC/C(=N\O)c1ccccn1	4.1	1.9	63.5*	0.6	-2.1	1.5
COc1ccc(C(=O)c2c(N)sc3c2CCN(C)C3)cc1	0.0	-1.6	8.4	1.4	8.0*	x
O=C(Nc1ccc(Cl)cc1)c1nc[nH]c1C(=O)NCCCCNC(=O)c1[nH]cnc1C(=O)Nc1ccc(Cl)cc1	2.1	-19.1	x	1.0	-6.0	110.4*
Cc1ccc2oc(=O)c3cnn(CC(=O)NC4CCN(Cc5ccccc5)CC4)c3c2c1	-2.8	-1.4	57.1*	-0.2	-2.2	-8.4
CCc1ccc2c(COC(=O)c3n[nH]c4ccccc34)cc(=O)oc2c1	-0.2	10.3	10.0	-0.8	-4.0	19.7
CN(C)CC(C)(C)CN=Cc1c(O)[nH]c2ccccc12	0.7	-5.5	60.5*	0.1	-3.7	-1.4
C#CC[N+](C)(C)CCCCCCCCCC	-2.1	-0.7	28.4	0.1	-5.3	x
CCCCN1C2=C(C(=O)CCC2)C(c2ccc(Cl)c(Cl)c2)C2=C1c1ccccc1C2=O (centres undefined)	-1.9	3.9	53.2	-1.4	-5.4	59.6*
FC(F)(F)c1cccc(CN2CCC(c3cc(-c4cccs4)n[nH]3)CC2)c1	2.1	-2.0	60.6*	-1.4	-6.0	2.5
COC(=O)c1ccc(-c2noc(CN(C)CC3CCCCO3)n2)cc1 (centres undefined)	0.0	3.6	-0.7	3.2	0.4	-13.7
COc1cc(CN2CCC(C(=O)N3CCN(c4ccccc4F)CC3)CC2)cc(OC)c1O	-1.1	-7.9	1.5	-1.8	-1.7	x
Cc1ccc(Nc2c(-c3ccccn3)nc3cc(C)ccn23)cc1	0.4	4.1	76.3*	-3.6	-7.4	40.6
CCCn1c(N)c(C(=O)CSc2nc(C)cs2)c(=O)[nH]c1=O	-1.1	-6.8	-7.4	0.6	-1.3	x
COc1ccc(CNCCSc2nnnn2C)c(OC)c1OC	-0.6	1.1	-14.8	-1.0	-1.6	-16.6
COc1ccc2nc(N(CCN(C)C)C(=O)c3ccc4c(c3)OCCO4)sc2c1	-0.6	-3.3	64.5*	0.1	-0.4	17.8
COc1ccc(-n2nc([N+](=O)[O-])c(=NCCc3ccc(Cl)cc3)n2O)cc1	2.1	-3.7	66.8*	-0.8	-4.4	x
Fc1cccc2sc(Nc3nc4cc5c(cc4s3)OCO5)nc12	-3.6	19.3	20.1	-0.3	-5.7	14.3
C=CCc1cc(Cl)ccc1OCCNCCN1CCOCC1	-0.3	-0.5	73.4*	1.2	-3.8	-7.9
Cc1c(C(O)CN2CCN(Cc3ccc4c(c3)OCO4)CC2)c2ccccc2n1C (centres undefined)	-1.0	5.4	66.5*	1.0	-4.5	x
Cc1csc(Cn2c(CN(C)C)nc3ccccc3c2=O)n1	-2.7	1.8	-2.0	-0.1	0.0	2.6
O=c1[nH]sc2ccccc12	-0.3	5.0	62.9*	-1.8	x	8.6

Screening results as filed in PubChem BioAssay.
